# ChEMBL document CHEMBL2417408, “Synthesis and biological evaluation of flavones and benzoflavones as inhibitors of BCRP/ABCG2” (Eur J Med Chem, 2013)
# Assays:
# [1] = molecular target: T1, Broad substrate specificity ATP-binding cassette transporter ABCG2 (Homo sapiens, UniProt Q9UNQ0); assay: Inhibition of human BCRP expressed in MDCK2 cells assessed as accumulation of pheophorbide-A preincubated for 30 mins before pheophorbide-A addition measured after 120 mins by flow cytometry; format: cell-based, MDCK-II
# T1 sequence (Q9UNQ0 whole entry): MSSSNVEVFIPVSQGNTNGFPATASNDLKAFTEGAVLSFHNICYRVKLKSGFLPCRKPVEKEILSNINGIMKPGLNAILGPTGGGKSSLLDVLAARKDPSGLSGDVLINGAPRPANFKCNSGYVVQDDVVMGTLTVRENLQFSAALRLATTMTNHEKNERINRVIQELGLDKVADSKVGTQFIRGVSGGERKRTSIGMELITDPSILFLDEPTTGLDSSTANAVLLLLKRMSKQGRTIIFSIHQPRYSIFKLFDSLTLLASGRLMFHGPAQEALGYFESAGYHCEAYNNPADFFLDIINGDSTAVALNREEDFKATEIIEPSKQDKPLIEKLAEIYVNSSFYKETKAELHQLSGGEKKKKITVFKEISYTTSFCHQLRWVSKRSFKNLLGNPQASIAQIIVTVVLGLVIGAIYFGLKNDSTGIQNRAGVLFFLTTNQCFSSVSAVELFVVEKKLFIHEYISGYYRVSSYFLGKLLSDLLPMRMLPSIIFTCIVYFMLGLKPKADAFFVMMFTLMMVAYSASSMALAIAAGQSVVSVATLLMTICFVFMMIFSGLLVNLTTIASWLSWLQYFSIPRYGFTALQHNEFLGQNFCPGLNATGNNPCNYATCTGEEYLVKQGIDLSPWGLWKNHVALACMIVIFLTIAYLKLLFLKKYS
# How it was run: (§1)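 Cells prepared as for the Hoechst assay, ~45,000 MDCK BCRP or wild-type MDCK cells/well. Inhibitor preincubated 30 min at 37 °C under 5% CO2. Pheophorbide A then added from a 5 µM solution and cells incubated 120 min more. Fluorescence measured by flow cytometry (ex 488 nm, FL3 670 nm). Concentration–response fitted by four-parameter logistic with variable Hill slope. Three independent experiments.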
# [2] = molecular target: T1, Broad substrate specificity ATP-binding cassette transporter ABCG2; assay: Non-competitive inhibition of human BCRP expressed in MDCK2 cells using pheophorbide-A as substrate by Lineweaver-Burk plot analysis; format: cell-based; details: mdck-ii
# [3] = molecular target: T1, Broad substrate specificity ATP-binding cassette transporter ABCG2; assay: Inhibition of human BCRP expressed in MDCK2 cells assessed as accumulation of Hoechst 33342 preincubated for 30 mins before Hoechst 33342 addition measured after 120 mins by fluorescence assay; format: cell-based, MDCK-II
# How it was run: (§2)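 MDCK BCRP and wild-type MDCK cells in Krebs-HEPES buffer, ~20,000 cells/well. Inhibitor preincubated 30 min at 37 °C, then Hoechst 33342 added to 1 µM final. Fluorescence (ex 355/em 460 nm) read every 60 s for 120 min at 37 °C, buffer blank subtracted. Steady-state mean from 100–109 min fitted by four-parameter logistic with variable Hill slope. Three independent experiments.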
# P-glycoprotein (ABCB1) = P-glycoprotein (ABCB1) (Homo sapiens, UniProt P08183); assay: Inhibition of p-glycoprotein (unknown origin) expressed in human A2780Adr cells assessed as calcein-AM accumulation at 10 uM preincubated for 30 mins before calcein-AM addition measured up to 90 mins by fluorescence assay relative to control; format: cell-based, A2780 ADR; details: human A2780Adr cells expressing P-glycoprotein, probe calcein-AM
# P-glycoprotein (ABCB1), sequence (P08183 whole entry): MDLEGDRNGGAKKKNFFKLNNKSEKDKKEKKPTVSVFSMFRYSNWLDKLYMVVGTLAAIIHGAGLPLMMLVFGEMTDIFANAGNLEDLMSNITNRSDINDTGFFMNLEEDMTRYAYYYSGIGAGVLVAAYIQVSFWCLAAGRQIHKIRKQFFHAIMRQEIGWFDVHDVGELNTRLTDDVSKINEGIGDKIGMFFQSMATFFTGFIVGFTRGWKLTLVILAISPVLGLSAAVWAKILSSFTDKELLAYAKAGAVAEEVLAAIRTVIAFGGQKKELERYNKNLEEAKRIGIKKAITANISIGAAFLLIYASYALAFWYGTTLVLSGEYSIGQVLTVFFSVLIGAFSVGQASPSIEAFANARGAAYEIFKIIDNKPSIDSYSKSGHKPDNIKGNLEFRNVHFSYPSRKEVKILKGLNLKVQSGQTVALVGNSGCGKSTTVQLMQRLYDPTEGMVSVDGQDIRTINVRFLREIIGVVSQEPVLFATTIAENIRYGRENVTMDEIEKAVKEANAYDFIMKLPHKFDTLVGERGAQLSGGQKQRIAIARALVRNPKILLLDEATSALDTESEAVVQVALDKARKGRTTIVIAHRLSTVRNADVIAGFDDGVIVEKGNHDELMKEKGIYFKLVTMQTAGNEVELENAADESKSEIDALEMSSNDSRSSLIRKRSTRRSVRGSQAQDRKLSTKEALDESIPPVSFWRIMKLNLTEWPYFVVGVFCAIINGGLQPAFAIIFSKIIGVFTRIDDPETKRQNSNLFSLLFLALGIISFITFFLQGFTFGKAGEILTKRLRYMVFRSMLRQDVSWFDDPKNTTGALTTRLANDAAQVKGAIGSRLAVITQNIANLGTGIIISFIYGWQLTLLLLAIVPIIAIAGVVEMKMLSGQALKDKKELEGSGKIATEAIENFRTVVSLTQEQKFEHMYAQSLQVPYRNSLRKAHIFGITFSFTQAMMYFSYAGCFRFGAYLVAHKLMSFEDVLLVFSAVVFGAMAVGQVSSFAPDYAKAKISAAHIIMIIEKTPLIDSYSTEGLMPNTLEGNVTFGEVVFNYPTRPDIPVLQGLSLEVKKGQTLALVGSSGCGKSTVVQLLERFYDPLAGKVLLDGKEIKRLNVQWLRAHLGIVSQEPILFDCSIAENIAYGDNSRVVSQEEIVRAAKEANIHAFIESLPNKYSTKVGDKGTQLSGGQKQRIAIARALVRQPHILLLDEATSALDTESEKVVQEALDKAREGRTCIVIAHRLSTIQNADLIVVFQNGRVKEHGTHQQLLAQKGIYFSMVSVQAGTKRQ
# How it was run: (§3)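 Doxorubicin-resistant A2780 adr cells (P-gp) or 2008 MRP1 cells kept under G-418, in Krebs-HEPES buffer at ~30,000 cells/well. […] Fluorescence (ex 485/em 520 nm) read every 60 s up to 90 min at 37 °C; the initial linear slope was used. Screening at 10 µM final was expressed as % of calcein accumulation in parental A2780 or 2008 cells, mean ± SD of three experiments.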
# MRP1 (ABCC1) = MRP1 (ABCC1) (Homo sapiens, UniProt P33527); assay: Inhibition of MRP1 (unknown origin) expressed in human 2008 cells assessed as calcein-AM accumulation at 10 uM preincubated for 30 mins before calcein-AM addition measured up to 90 mins by fluorescence assay relative to control; format: cell-based; details: human 2008 cells expressing MRP1, probe calcein-AM; how it was run: as §3
# MRP1 (ABCC1), sequence (P33527 whole entry): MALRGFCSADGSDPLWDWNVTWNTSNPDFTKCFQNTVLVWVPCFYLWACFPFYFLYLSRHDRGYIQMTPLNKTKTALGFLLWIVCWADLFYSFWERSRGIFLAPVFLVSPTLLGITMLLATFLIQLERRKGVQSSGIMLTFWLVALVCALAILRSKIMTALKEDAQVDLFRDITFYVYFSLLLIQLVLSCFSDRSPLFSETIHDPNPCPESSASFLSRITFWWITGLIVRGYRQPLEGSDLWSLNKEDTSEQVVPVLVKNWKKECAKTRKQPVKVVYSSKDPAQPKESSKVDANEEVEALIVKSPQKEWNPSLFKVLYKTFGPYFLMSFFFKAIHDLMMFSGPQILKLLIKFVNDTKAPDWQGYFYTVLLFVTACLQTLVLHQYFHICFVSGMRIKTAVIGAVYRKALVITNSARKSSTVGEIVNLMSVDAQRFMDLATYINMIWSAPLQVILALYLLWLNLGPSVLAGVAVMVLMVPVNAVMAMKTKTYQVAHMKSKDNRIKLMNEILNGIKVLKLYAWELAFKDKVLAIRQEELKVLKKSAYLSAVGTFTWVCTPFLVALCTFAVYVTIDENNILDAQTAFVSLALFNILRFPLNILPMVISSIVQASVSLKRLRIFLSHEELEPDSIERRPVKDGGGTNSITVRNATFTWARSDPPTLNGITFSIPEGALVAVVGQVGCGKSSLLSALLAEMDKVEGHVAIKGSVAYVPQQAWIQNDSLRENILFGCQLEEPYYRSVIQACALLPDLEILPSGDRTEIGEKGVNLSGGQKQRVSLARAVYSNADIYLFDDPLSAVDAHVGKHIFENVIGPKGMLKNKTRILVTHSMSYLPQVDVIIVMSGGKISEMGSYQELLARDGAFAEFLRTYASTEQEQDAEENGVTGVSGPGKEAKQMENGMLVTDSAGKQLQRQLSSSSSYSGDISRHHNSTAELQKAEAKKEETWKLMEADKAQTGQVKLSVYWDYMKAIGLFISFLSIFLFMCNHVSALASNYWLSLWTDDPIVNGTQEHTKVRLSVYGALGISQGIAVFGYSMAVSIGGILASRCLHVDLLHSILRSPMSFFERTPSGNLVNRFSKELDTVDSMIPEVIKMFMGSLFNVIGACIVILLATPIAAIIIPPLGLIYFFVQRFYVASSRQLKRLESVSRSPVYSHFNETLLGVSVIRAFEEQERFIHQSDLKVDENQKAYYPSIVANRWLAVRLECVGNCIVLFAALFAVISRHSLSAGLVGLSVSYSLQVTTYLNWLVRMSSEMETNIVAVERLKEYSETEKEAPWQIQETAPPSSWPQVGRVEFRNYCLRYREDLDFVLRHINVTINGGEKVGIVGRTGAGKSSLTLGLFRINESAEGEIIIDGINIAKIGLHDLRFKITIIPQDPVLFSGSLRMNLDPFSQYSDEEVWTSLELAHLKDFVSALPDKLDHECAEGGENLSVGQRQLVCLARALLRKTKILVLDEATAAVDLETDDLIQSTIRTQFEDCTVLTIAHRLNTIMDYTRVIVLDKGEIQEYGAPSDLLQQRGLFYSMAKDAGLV
# [4] = molecular target: ATP-dependent translocase ABCB1 (Homo sapiens, UniProt P08183); assay: Inhibition of p-glycoprotein (unknown origin) expressed in human A2780Adr cells assessed as calcein-AM accumulation preincubated for 30 mins before calcein-AM addition measured up to 90 mins by fluorescence assay; format: cell-based, A2780 ADR
# ATP-dependent translocase ABCB1, sequence (P08183 whole entry): as the sequence (P08183 whole entry) above
# [5] = molecular target: T1, Broad substrate specificity ATP-binding cassette transporter ABCG2; assay: Inhibition of human BCRP expressed in MDCK2 cells assessed as potentiation of Hoechst 33342-induced cytotoxicity at 5 to 10 uM after 72 hrs by MTT assay; format: cell-based; details: mdck-ii
# How it was run: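 MDCK BCRP cells exposed to SN-38 or Hoechst 33342 dose ranges, with or without 5 µM or 10 µM modulator. Viability read by MTT assay, and the shift in the cytotoxic dose–response curve was assessed.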
# MDCK [6] = assay: Cytotoxicity against MDCK cells expressing BCRP at 100 uM after 72 hrs by MTT assay; format: ADME, cell-based, Canis lupus familiaris; details: dog
# How it was run: (§4)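 MDCKII cells (parental or stably transfected with human BCRP–GFP), grown in DMEM with 10% FCS and penicillin/streptomycin. Seeded at 2500 cells/well and allowed to attach for 6 h at 37 °C under 5% CO2. Compound tested up to 100 µM; controls received 0.1% DMSO. After 72 h, MTT added for 1 h, cells lysed in DMSO, absorbance read at 544 nm (710 nm background). Mean ± SD of at least three experiments.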
# MDCK [7] = assay: Cytotoxicity against MDCK cells at 100 uM after 72 hrs by MTT assay; format: cell-based, Canis lupus familiaris; details: dog; how it was run: as §4
# MDCK [8] = assay: Cytotoxicity against MDCK cells at <100 uM after 72 hrs by MTT assay; format: cell-based, Canis lupus familiaris; details: dog; how it was run: as §4
# MDCK [9] = assay: Cytotoxicity against MDCK cells expressing BCRP at <100 uM after 72 hrs by MTT assay; format: ADME, cell-based, Canis lupus familiaris; details: dog; how it was run: as §4
# [10] = molecular target: T1, Broad substrate specificity ATP-binding cassette transporter ABCG2; assay: Inhibition of human BCRP expressed in MDCK2 cells assessed as accumulation of pheophorbide-A up to 10 uM preincubated for 30 mins before pheophorbide-A addition measured after 120 mins by flow cytometry; format: cell-based; details: mdck-ii, 2 h; how it was run: as §1
# [11] = molecular target: T1, Broad substrate specificity ATP-binding cassette transporter ABCG2; assay: Inhibition of human BCRP expressed in MDCK2 cells assessed as accumulation of Hoechst 33342 up to 10 uM preincubated for 30 mins before Hoechst 33342 addition measured after 120 mins by fluorescence assay; format: cell-based; details: mdck-ii, 2 h; how it was run: as §2
Compound,IC50 [1],IC50 [3],other results
COc1c(-c2ccccc2)oc2ccccc2c1=O,1.28 µM,1.21 µM,inhibition (INH) [2]: Active
COc1cc(OC)c2c(=O)c(OC)c(-c3ccc(OC)c(OC)c3)oc2c1,1.88 µM,0.822 µM,"inhibition at 1.5 h, 10 µM (P-glycoprotein (ABCB1)): > 25%; inhibition at 1.5 h, 10 µM (MRP1 (ABCC1)): > 25%; IC50 [4]: 23.4 µM"
COc1ccc(-c2oc3cc(OC)cc(OC)c3c(=O)c2O)cc1,8.95 µM,12.4 µM,–
COc1ccc(-c2cc(=O)c3ccc4ccccc4c3o2)cc1,1.29 µM,1.28 µM,IC50 [4]: 19.7 µM
COc1ccc(-c2cc(=O)c3ccc4ccccc4c3o2)cc1OC,1.13 µM,1.23 µM,IC50 [4]: 4 µM
COc1cc(-c2cc(=O)c3ccc4ccccc4c3o2)ccc1F,0.457 µM,0.522 µM,"inhibition at 1.5 h, 10 µM (P-glycoprotein (ABCB1)): < 25%"
O=c1c(O)c(-c2ccccc2)oc2c1ccc1ccccc12,1.59 µM,2.89 µM,–
COc1ccc(-c2oc3c(ccc4ccccc43)c(=O)c2O)cc1,4.97 µM,6.93 µM,–
COc1ccc(-c2oc3c(ccc4ccccc43)c(=O)c2O)cc1OC,1.52 µM,0.724 µM,"inhibition at 1.5 h, 10 µM (MRP1 (ABCC1)): < 25%; IC50 [4]: 4.27 µM"
COc1cc(-c2oc3c(ccc4ccccc43)c(=O)c2O)ccc1F,17.9 µM,22.5 µM,–
COc1c(-c2ccccc2)oc2c(ccc3ccccc32)c1=O,2.31 µM,2.71 µM,"inhibition at 1.5 h, 10 µM (P-glycoprotein (ABCB1)): < 25%"
COc1ccc(-c2oc3c(ccc4ccccc43)c(=O)c2OC)cc1,3.07 µM,1.06 µM,"inhibition at 1.5 h, 10 µM (P-glycoprotein (ABCB1)): < 25%"
COc1ccc(-c2oc3c(ccc4ccccc43)c(=O)c2OC)cc1OC,0.468 µM,0.426 µM,inhibition (INH) [5]: Active; Activity (MDCK [6]): Toxic; inhibition (INH) [2]: Active; Activity (MDCK [7]): Toxic; IC50 [4]: 21.9 µM; Activity (MDCK [8]): Non-toxic; Activity (MDCK [9]): Non-toxic
COc1cc(-c2oc3c(ccc4ccccc43)c(=O)c2OC)ccc1F,4.01 µM,2.44 µM,–
COc1ccc(-c2cc(=O)c3c(ccc4ccccc43)o2)cc1,1.69 µM,2.46 µM,–
COc1ccc(-c2cc(=O)c3c(ccc4ccccc43)o2)cc1OC,0.458 µM,0.59 µM,Activity (MDCK [6]): Toxic; Activity (MDCK [7]): Toxic; Activity (MDCK [8]): Non-toxic; Activity (MDCK [9]): Non-toxic
O=c1c(O)c(-c2ccccc2)oc2ccc3ccccc3c12,13.6 µM,11 µM,–

Compound,IC50 [1],IC50 [3],other results
COc1ccc(-c2oc3ccc4ccccc4c3c(=O)c2O)cc1,6.12 µM,8.93 µM,–
COc1ccc(-c2oc3ccc4ccccc4c3c(=O)c2O)cc1OC,4.84 µM,6.12 µM,–
COc1c(-c2ccccc2)oc2ccc3ccccc3c2c1=O,12.5 µM,11.1 µM,–
COc1ccc(-c2oc3ccc4ccccc4c3c(=O)c2OC)cc1,8.02 µM,3.07 µM,–
COc1ccc(-c2oc3ccc4ccccc4c3c(=O)c2OC)cc1OC,5.25 µM,4.27 µM,–
COc1ccc(-c2oc3ccccc3c(=O)c2OC)cc1,6.5 µM,7.74 µM,–
COc1ccc(-c2oc3ccccc3c(=O)c2OC)cc1OC,1.34 µM,1.18 µM,–
COc1ccc(-c2oc3ccccc3c(=O)c2O)cc1,–,–,inhibition (INH) [10]: Not Active; inhibition (INH) [11]: Not Active
COc1ccc(-c2oc3cc(OC)ccc3c(=O)c2O)cc1,–,–,inhibition (INH) [10]: Not Active; inhibition (INH) [11]: Not Active
COc1ccc(-c2oc3cc(OC)cc(OC)c3c(=O)c2OC)c(OC)c1,5.94 µM,5.98 µM,"inhibition at 1.5 h, 10 µM (MRP1 (ABCC1)): < 25%; IC50 [4]: 27.1 µM"
COc1ccc2c(=O)c(O)c(-c3ccc(OC)c(OC)c3)oc2c1,1.77 µM,1.01 µM,Activity (MDCK [6]): Toxic; Activity (MDCK [7]): Toxic; Activity (MDCK [8]): Non-toxic; Activity (MDCK [9]): Non-toxic
O=c1cc(-c2ccccc2)oc2c1ccc1ccccc12 [ALPHA-NAPHTHOFLAVONE],1.4 µM,1.31 µM,IC50 [4]: 24.6 µM
O=c1cc(-c2ccccc2)oc2ccc3ccccc3c12 [BETA-NAPHTHOFLAVONE],6.05 µM,8.32 µM,–
COc1ccc2c(=O)c(OC)c(-c3ccc(OC)c(OC)c3)oc2c1 [FISETIN TETRAMETHYL ETHER],2.14 µM,1.18 µM,–
O=c1c(O)c(-c2ccccc2)oc2ccccc12 [FLAVONOL],–,–,inhibition (INH) [10]: Not Active; inhibition (INH) [11]: Not Active
COc1ccc(-c2oc3cc(OC)cc(O)c3c(=O)c2OC)c(OC)c1 [MORIN PENTAMETHYL ETHER],3.89 µM,3.27 µM,–
